Data: PMC3974318 (Memórias do Instituto Oswaldo Cruz, 2013)
“Also recorded” adds a separate entry of the source.

Experiments:
[1] = system: axenic amastigotes of Leishmania amazonensis; assay: Cell viability by propidium iodide staining, flow cytometry; type: cell-based
[2] = system: axenic amastigote forms of L. amazonensis; assay: Mitochondrial membrane potential by rhodamine 123, flow cytometry; type: cell-based, Leishmania amazonensis; conditions: 3 h, 32 °C, untreated cells 93.7%
[3] = system: Erythrocytes; assay: Cytotoxic activity: haemolysis of erythrocytes; type: cell-based, Human; conditions: for toxicity to mammalian erythrocytes (lysis), in words: 3 h, 37 °C
Outline: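 Blood from healthy human donors was defibrinated and washed in glycosylated saline. A 3% erythrocyte suspension in glycosylated saline was incubated with a range of test compound concentrations for 3 h at 37 °C. Supernatant absorbance at 550 nm was compared with 1% Triton X-100-treated wells to give percent haemolysis.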

[4] = system: promastigote forms of Leishmania amazonensis; assay: Ultrastructural analysis by SEM and TEM; type: cell-based; conditions: 2.5 µg/mL, 72 h
[5] = system: intracellular trypanosomes; conditions: ref Izumi et al. 2012; cited from earlier work
[6] = system: T. cruzi epimastigotes; conditions: extracellular replicative form; ref Izumi et al. (2012); cited from earlier work
[7] = 100 µg/mL, 3 h, 32 °C, negative control 11.4%

SMILES	PI-positive events, upper left quadrant gated percentage [1, 7] [%]	Rh123 upper right gated population percentage ([2]; 100 µg/mL) [%]	toxicity to mammalian erythrocytes (lysis), in words [3]	further results
C=C1CC[C@@H]2[C@](C)(CCC[C@]2(C)C(=O)O)[C@H]1CC/C(C)=C/C(=O)O [Agathic acid, labd-8(20)-13-dien-15,19-dioic acid]	63.4	27.5		
C[C@@H]1[C@H](O)[C@@H](C)/C=C/C=C/C=C/C=C/C=C/C=C/C=C/[C@H](O[C@@H]2O[C@H](C)[C@@H](O)[C@H](N)[C@@H]2O)C[C@@H]2O[C@](O)(C[C@@H](O)C[C@@H](O)[C@H](O)CC[C@@H](O)C[C@@H](O)CC(=O)O[C@H]1C)C[C@H](O)[C@H]2C(=O)O [Amphotericin B, reference compound]				PI-positive events, upper left quadrant gated percentage ([1]; positive control, concentration not given): 75.9%
N#CC(C#N)=NNc1cccc(Cl)c1 [CCCP, carbonyl cyanide m-chlorophenylhydrazone, reference compound]				Rh123 upper right gated population percentage ([2]; 200 µM): 53.1%
C=C1CC[C@H]2C(C)(C)[C@@H](O)CC[C@]2(C)[C@H]1CC/C(C)=C/C(=O)O [Hydroxycopalic acid, 3β-hydroxylabda-8(20),13-dien-15-oic acid]			more toxic	ultrastructural changes (TEM) [4]: swollen mitochondria with the appearance of concentric membrane structures inside the organelle; inhibition of 50% against intracellular trypanosomes [5]: 0.6 µg/mL; ultrastructural changes in epimastigotes [6]: organelle disorganisation and membranous vacuole formation
C=C1C[C@@]23CC[C@H]4[C@@](C)(CCC[C@@]4(C)C(=O)O)[C@@H]2CC[C@@H]1C3 [Kaurenoic acid, kaur-16-ene-18-oic acid]	60.8	24.4	more toxic	selectivity index (SI) ([3]; figures fit CC50/IC50 promastigote): 5
C=C1CC[C@@H]2C(C)(C)CCC[C@@]2(C)[C@@H]1CC/C(C)=C/C(=O)OC [Methyl copalate, methyl labd-8(20),13-dien-15-oate]				inhibition of 50% against intracellular trypanosomes [5]: 0.8 µg/mL
C=C1CC[C@@H]2[C@](C)(CCC[C@@]2(C)C(=O)O)[C@H]1CC[C@H](C)CC(=O)O [Pinifolic acid, labd-8(20)-ene-15,18-dioic acid]	68.4	32.4	did not cause lysis except at the maximum concentration tested	toxicity to mammalian erythrocytes (lysis), in words ([3]; listed as pinifolic acid): no toxicity was observed, except at the maximum concentration tested
C=C1CC[C@@H]2[C@](C)(CCC[C@@]2(C)C(=O)O)[C@H]1CCc1ccoc1 [Polyaltic acid, 15,16-epoxylabda-8(20),13(16),14-trien-19-oic acid]			did not cause lysis except at the maximum concentration tested; also recorded: no toxicity was observed, except at the maximum concentration tested	
